Activity calls are given as the source filed them. The calls are words filed in the database; no cut-off is given here.
Assays:
CYP3A4 = CYP3A4 (Homo sapiens, UniProt P08684); experiment: Inhibition of CYP3A4 in human liver microsomes assessed as reduction in 1'-hydroxymidazolam formation using midazolam as substrate at 10 uM preincubated with enzyme and NADPH followed by substrate addition and measured after 10 mins by HPLC/MS-MS analysis relative to control; format: ADME; settings: probe midazolam (1'-hydroxymidazolam formation)
Sequence of CYP3A4 (P08684 whole entry): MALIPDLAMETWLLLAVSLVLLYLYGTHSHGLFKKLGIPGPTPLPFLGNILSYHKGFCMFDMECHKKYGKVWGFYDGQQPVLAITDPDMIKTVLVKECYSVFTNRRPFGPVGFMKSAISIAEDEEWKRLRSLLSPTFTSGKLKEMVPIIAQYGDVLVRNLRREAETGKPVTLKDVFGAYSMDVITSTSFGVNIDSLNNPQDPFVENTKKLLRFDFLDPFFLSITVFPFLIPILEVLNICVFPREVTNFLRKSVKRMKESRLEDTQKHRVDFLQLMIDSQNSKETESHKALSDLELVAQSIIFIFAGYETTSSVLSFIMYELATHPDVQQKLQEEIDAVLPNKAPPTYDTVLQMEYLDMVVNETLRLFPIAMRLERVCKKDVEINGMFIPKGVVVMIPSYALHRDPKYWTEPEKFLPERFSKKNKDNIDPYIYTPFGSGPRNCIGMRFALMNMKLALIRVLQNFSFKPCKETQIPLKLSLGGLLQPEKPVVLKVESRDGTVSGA
Procedure, shortened: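 Compound at 100 µM was pre-incubated at 37 °C with human liver microsomes (0.5 mg/mL) in 0.1 M phosphate pH 7.4 with 5 mM MgCl₂ and 1 mM NADPH. The mix was then diluted 10-fold into 25 µM midazolam in the same buffer and incubated 10 min at 37 °C. Ice-cold acetonitrile stopped the reaction. 1′-Hydroxymidazolam was quantified by HPLC-MS/MS, with ketoconazole (1 µM) as reference inhibitor.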

[1] = biological target: T1, Nuclear receptor subfamily 1 group I member 2 (Homo sapiens, UniProt O75469); experiment: Activation of human PXR ligand binding domain incubated for 1 hr by TR-FRET assay; format: ADME
T1 sequence (O75469 whole entry): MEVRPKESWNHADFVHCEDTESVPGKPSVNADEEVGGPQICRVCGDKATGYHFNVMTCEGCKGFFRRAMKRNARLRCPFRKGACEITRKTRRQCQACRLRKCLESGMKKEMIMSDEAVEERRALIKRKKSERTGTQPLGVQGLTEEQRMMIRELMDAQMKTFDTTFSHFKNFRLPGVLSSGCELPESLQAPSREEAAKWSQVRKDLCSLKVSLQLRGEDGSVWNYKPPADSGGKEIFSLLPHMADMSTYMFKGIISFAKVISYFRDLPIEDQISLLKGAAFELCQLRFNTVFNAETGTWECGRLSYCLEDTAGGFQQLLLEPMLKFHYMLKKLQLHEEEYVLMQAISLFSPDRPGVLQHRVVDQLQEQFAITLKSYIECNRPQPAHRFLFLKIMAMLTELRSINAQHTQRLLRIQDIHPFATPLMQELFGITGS

[2] = Toxicity in mouse assessed as convulsions at 300 mg/kg, po; format: organism-based; settings: in vivo
[3] = Tmax in Sprague-Dawley rat at 3 mg/kg, po by LC-MS/MS analysis; format: ADME, organism-based; settings: in vivo, time <=6 hrs
Procedure, shortened: (§1)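 Rats were given a single oral or intravenous dose. Blood was taken from the jugular vein at 2, 15 and 30 min and at 1, 2, 4 and 6 h. Plasma levels were measured by LC-MS/MS. Each parameter was calculated from the mean plasma concentration of three animals.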

[4] = AUC (0 to infinity) in Sprague-Dawley rat at 1 mg/kg, iv by LC-MS/MS analysis; format: ADME, organism-based; parameters: time infinity, route intravenous, dose 1 mg/kg; settings: in vivo; procedure, shortened: as §1
[5] = biological target: Transient receptor potential cation channel subfamily A member 1 (Homo sapiens, UniProt O75762); experiment: Inhibition of human TRPA1 transfected in HEK293T cells assessed as reduction in AITC-induced calcium influx measured after 60 mins by Fluo-4 AM dye based fluorescence analysis; format: cell-based
Sequence of Transient receptor potential cation channel subfamily A member 1 (O75762 whole entry): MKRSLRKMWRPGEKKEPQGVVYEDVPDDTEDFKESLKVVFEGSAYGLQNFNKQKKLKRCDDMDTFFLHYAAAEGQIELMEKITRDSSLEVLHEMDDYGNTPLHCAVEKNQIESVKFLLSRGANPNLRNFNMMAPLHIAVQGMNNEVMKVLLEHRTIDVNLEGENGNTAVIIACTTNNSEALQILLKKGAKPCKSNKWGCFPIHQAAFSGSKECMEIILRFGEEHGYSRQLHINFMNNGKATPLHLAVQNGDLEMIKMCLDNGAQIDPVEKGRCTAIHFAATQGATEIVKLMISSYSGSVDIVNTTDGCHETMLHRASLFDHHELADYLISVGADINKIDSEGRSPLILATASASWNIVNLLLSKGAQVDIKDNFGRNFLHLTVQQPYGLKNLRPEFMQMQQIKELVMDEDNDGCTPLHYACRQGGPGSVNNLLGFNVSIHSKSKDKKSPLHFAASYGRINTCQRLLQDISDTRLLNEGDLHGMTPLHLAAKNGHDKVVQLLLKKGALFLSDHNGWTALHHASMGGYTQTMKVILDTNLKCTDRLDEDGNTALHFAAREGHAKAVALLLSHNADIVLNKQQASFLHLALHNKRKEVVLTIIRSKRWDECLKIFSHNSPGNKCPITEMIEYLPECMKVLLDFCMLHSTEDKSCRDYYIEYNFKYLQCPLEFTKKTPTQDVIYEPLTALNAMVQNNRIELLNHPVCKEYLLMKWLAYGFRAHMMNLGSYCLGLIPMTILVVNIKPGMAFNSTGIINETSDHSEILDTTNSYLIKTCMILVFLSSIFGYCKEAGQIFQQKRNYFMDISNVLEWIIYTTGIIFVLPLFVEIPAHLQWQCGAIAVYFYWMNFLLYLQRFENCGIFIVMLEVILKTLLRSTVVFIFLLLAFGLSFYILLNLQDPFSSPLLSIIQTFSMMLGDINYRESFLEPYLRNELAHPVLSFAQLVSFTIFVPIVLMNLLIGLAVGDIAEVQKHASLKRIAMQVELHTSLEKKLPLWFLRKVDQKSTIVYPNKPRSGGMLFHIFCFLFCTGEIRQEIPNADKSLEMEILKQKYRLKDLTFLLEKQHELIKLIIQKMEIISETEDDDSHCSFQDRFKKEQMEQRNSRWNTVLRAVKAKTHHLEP
Procedure, shortened: (§2)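 HEK293T cells were seeded at 5 × 10⁴ cells/well in DMEM with 10% FBS and transfected 4 h later. The vectors were pcDNA3.1 for TRPM8, TRPA1 and TRPV4, and pCI-neo for TRPV1. After 2 days, cells were dye-loaded for 60 min at 37 °C: Fluo-4 AM for TRPM8, TRPA1 and TRPV1, Fura-2 AM for TRPV4. Calcium was read on an FDSS reader. IC50 came from nonlinear regression, mean ± SEM (n = 3).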

[6] = biological target: Transient receptor potential cation channel subfamily M member 8 (Rattus norvegicus, UniProt Q8R455); experiment: Antagonist activity at rat TRPM8 transfected in HEK293T cells assessed as reduction in menthol-induced calcium influx measured after 60 mins by Fluo-4 AM dye based fluorescence analysis; format: cell-based; procedure, shortened: as §2
Sequence of Transient receptor potential cation channel subfamily M member 8 (Rattus norvegicus, UniProt Q8R455) (Q8R455 whole entry): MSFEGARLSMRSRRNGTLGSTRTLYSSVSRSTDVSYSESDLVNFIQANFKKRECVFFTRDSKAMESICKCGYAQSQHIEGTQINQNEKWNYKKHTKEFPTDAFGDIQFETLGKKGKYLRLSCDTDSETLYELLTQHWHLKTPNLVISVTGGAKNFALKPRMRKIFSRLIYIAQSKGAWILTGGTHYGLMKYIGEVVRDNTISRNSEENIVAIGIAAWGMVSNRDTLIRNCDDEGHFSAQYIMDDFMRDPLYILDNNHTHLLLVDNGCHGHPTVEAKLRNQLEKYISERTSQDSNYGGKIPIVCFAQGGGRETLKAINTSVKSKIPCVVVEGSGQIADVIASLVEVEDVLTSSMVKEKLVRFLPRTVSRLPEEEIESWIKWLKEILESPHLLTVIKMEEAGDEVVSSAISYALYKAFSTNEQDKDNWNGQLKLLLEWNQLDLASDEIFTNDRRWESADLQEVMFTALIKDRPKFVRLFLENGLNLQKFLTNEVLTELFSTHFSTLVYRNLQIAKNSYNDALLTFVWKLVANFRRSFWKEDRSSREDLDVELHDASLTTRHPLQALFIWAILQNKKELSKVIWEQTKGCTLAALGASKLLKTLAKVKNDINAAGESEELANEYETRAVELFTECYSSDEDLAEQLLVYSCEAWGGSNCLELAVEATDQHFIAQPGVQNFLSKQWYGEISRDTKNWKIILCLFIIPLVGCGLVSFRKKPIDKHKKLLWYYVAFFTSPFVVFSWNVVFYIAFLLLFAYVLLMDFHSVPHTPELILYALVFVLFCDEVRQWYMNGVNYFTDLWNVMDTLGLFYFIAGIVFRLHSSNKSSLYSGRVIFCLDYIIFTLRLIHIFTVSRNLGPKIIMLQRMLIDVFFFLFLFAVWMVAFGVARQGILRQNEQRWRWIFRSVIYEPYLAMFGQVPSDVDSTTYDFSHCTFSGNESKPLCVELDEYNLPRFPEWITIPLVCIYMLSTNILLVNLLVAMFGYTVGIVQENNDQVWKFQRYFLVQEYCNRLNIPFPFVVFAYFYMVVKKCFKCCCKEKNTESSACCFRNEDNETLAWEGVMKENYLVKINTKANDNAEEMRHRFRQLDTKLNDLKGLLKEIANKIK

[7] = biological target: Transient receptor potential cation channel subfamily V member 4 (Homo sapiens, UniProt Q9HBA0); experiment: Inhibition of human TRPV4 transfected in HEK293T cells assessed as reduction in RN1747-induced calcium influx measured after 60 mins by Fura-2 AM dye based fluorescence analysis; format: cell-based; procedure, shortened: as §2
Sequence of Transient receptor potential cation channel subfamily V member 4 (Q9HBA0 whole entry): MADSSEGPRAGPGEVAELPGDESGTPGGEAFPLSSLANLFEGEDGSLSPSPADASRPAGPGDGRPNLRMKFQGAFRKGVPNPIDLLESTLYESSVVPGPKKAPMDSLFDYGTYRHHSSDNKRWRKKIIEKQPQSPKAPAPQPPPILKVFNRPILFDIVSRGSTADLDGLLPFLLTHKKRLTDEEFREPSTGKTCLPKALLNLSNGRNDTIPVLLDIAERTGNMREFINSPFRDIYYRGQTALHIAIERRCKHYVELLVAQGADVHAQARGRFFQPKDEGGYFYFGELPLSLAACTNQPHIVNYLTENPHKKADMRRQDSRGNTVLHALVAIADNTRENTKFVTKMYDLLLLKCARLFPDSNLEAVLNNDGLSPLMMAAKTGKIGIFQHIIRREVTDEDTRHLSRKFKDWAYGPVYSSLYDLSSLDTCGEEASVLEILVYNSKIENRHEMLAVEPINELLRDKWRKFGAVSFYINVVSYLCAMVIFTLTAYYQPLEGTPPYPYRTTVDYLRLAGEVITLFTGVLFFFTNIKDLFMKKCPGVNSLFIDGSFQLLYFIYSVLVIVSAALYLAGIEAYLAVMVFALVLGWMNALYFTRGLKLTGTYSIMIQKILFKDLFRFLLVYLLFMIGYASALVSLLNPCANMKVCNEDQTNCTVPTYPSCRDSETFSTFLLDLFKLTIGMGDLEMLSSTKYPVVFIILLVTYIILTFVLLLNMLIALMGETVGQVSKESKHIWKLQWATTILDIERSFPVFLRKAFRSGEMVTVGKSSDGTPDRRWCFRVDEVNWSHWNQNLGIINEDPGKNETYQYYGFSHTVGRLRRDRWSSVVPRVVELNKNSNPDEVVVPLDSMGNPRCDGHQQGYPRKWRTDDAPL

[8] = Cmax in Sprague-Dawley rat at 3 mg/kg, po measured upto 6 hrs by LC-MS/MS analysis; format: ADME, organism-based; parameters: route oral, dose 3 mg/kg, time <=6; settings: in vivo; procedure, shortened: as §1
[9] = AUC (0 to infinity) in Sprague-Dawley rat at 3 mg/kg, po by LC-MS/MS analysis; format: ADME, organism-based; parameters: time infinity, route oral, dose 3 mg/kg; settings: in vivo; procedure, shortened: as §1
[10] = Total clearance in Sprague-Dawley rat at 1 mg/kg, iv measured upto 6 hrs by LC-MS/MS analysis; format: ADME, organism-based; settings: in vivo; procedure, shortened: as §1
[11] = biological target: Transient receptor potential cation channel subfamily V member 1 (Homo sapiens, UniProt Q8NER1); experiment: Inhibition of human TRPV1 transfected in HEK293T cells assessed as reduction in capsaicin-induced calcium influx measured after 60 mins by Fluo-4 AM dye based fluorescence analysis; format: cell-based; procedure, shortened: as §2
Sequence of Transient receptor potential cation channel subfamily V member 1 (Q8NER1 whole entry): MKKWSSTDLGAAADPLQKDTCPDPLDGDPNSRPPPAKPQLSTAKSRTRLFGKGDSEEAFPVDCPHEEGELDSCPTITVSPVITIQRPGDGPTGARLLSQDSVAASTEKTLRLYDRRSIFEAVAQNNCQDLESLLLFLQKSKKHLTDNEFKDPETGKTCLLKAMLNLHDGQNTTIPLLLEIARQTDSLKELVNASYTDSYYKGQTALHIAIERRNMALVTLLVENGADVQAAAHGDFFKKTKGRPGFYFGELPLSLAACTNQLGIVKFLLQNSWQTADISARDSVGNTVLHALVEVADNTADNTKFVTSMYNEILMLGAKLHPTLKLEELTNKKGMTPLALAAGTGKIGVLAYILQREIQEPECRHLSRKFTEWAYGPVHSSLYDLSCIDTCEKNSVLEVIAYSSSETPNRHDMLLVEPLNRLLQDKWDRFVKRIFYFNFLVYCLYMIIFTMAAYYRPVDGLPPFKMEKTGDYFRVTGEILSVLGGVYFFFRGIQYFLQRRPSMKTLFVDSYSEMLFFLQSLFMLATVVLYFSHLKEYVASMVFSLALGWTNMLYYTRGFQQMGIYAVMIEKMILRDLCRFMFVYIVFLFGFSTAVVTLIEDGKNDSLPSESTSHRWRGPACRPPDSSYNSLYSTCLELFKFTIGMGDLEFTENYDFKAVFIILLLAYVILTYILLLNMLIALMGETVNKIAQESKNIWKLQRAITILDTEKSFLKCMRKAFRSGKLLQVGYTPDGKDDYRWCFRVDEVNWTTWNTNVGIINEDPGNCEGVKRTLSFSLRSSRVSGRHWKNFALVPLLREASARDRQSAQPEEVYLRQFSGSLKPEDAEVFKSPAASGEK

[12] = Volume of distribution at steady state in Sprague-Dawley rat at 1 mg/kg, iv measured upto 6 hrs by LC-MS/MS analysis; format: ADME, organism-based; settings: in vivo, read-out: Vdss; procedure, shortened: as §1
[13] = Oral bioavailability in Sprague-Dawley rat at 3 mg/kg measured upto 6 hrs by LC-MS/MS analysis; format: ADME, organism-based; settings: in vivo; procedure, shortened: as §1
[14] = Half life in Sprague Dawley rat at 1 mg/kg, iv by LC-MS/MS analysis; format: ADME, organism-based; settings: in vivo; procedure, shortened: as §1
[15] = Drug uptake in rat brain measured after 4 hrs; format: ADME, tissue-based; settings: read-out: Drug uptake
[16] = Plasma concentration in rat measured after 4 hrs; format: ADME, cell-free
Rattus norvegicus [17] = experiment: Inhibition of overactive bladder activity in Sprague-Dawley rat assessed as inhibition of cold-induced voiding behaviour by measuring total voided volume at 10 mg/kg, po administered 1 hr prior to cold exposure and measured at 2 mins interval for 4 hrs (reference value: 5.57 +/-0.27 ml); format: functional; settings: time 5 hrs
[18] = In vivo antagonist activity at TRPM8 in Sprague-Dawley rat assessed as inhibition of icilin-induced wet dog shakes at 10 mg/kg, po administered 1 hr prior to icilin administration and measured after 5 mins for 5 mins; format: functional; settings: 1.167 h, time 70 min
Procedure, shortened: (§3)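 Female rats received vehicle or compound orally. After 1 or 4 h, icilin (1 mg/mL in PEG 400) was given intraperitoneally. Wet-dog shakes were counted for 5 min, starting 5 min after icilin. Results are percent inhibition versus vehicle-treated counts, mean ± SEM (n = 5).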

[19] = In vivo antagonist activity at TRPM8 in Sprague-Dawley rat assessed as inhibition of icilin-induced wet dog shakes at 10 mg/kg, po administered 4 hrs prior to icilin administration and measured after 5 mins for 5 mins; format: functional; settings: 4.167 h, time 250 min; procedure, shortened: as §3
[20] = Ratio of drug level in rat brain to plasma measured after 4 hrs; format: ADME, cell-free; settings: read-out: BPR
Rattus norvegicus [21] = experiment: Inhibition of overactive bladder activity in Sprague-Dawley rat assessed as inhibition of cold-induced voiding behaviour by measuring mean voided volume at 10 mg/kg, po administered 1 hr prior to cold exposure and measured at 2 mins interval for 4 hrs (reference value: 0.57 +/- 0.05 ml); format: functional; settings: time 5 hrs
Rattus norvegicus [22] = experiment: Inhibition of overactive bladder activity in Sprague-Dawley rat assessed as inhibition of cold-induced voiding behaviour by measuring reduction in voiding frequency at 10 mg/kg, po administered 1 hr prior to cold exposure and measured at 2 mins interval for 4 hrs; format: functional, organism-based; settings: time 5.0 hrs
[23] = biological target: Transient receptor potential cation channel subfamily M member 8 (Homo sapiens, UniProt Q7Z2W7); experiment: Antagonist activity at human TRPM8 transfected in HEK293T cells assessed as reduction in menthol-induced calcium influx measured after 60 mins by Fluo-4 AM dye based fluorescence analysis; format: cell-based

**Q.** For NC(=O)[C@@H](c1ccccc1)N(C(=O)c1cccnc1)[C@@H]1CCc2c(F)cc(Cl)cc21, which inhibition at 10 min, 10 µM (CYP3A4) is on record?
**A.** Its inhibition at 10 min, 10 µM is 65%.

**Q.** What about the EC50 [1] of the same molecule?
**A.** Its EC50 is 131 µM.

**Q.** What about the Activity [2] of the same molecule?
**A.** Its Activity is “Non-Toxic”.

**Q.** With NC(=O)[C@@H](c1ccccc1)N(C(=O)c1cccnc1N)[C@@H]1CCc2c(F)cc(Cl)cc21 as the molecule, how does the inhibition at 10 min, 10 µM (CYP3A4) read?
**A.** The inhibition at 10 min, 10 µM was 18%.

**Q.** What does the source list for Cc1ncccc1C(=O)N([C@@H]1CCc2c(F)cc(Cl)cc21)[C@@H](C(N)=O)c1ccccc1?
**A.** Tmax [3]: 40 min; AUC(0-inf) [4]: 674 ng·h/mL; IC50 [5]: > 30 µM; inhibition at 10 min, 10 µM (CYP3A4): 17%; IC50 [6]: 0.08 µM; IC50 [7]: > 30 µM; Cmax [8]: 466 ng/mL; AUC(0-inf) [9]: 1110 ng·h/mL; clearance [10]: 25 mL/min/kg; IC50 [11]: > 30 µM; Vd [12]: 1.89 L/kg; bioavailability [13]: 55%; Activity [2]: Non-Toxic; half-life [14]: 64 min

**Q.** For C[C@H](c1cc(F)cc(F)c1)N(C(=O)c1ccccc1O)[C@@H](C(N)=O)c1ccccc1, which EC50 [1] is on record?
**A.** Its EC50 is 12 µM.

**Q.** With NC(=O)[C@@H](c1ccccc1)N(C(=O)c1cccnc1)[C@@H]1CCc2c(F)cc(F)cc21 as the molecule, how does the EC50 [1] read?
**A.** Its EC50 is 47 µM.

**Q.** With C[C@H](c1cc(F)cc(F)c1)N(C(=O)c1ccccc1)[C@@H](C(N)=O)c1ccccc1 as the molecule, how does the concentration at 4 h [15] read?
**A.** Its concentration at 4 h is 171 µM.

**Q.** And the concentration at 4 h [16]?
**A.** The concentration at 4 h was 103 µM.

**Q.** What about the Activity (Rattus norvegicus [17]) of the same molecule?
**A.** Its Activity is 5.81 mL.

**Q.** And the inhibition at 10 min, 10 µM (CYP3A4)?
**A.** The inhibition at 10 min, 10 µM was 27%.

**Q.** And the inhibition in vivo at 10 mg/kg [18]?
**A.** Its inhibition in vivo at 10 mg/kg is 100%.

**Q.** And the inhibition in vivo at 10 mg/kg [19]?
**A.** Its inhibition in vivo at 10 mg/kg is 97%.

**Q.** What about the EC50 [1] of the same molecule?
**A.** Its EC50 is 10.3 µM.

**Q.** And the Kp at 4 h [20]?
**A.** Its Kp at 4 h is 1.66.

**Q.** What about the Activity (Rattus norvegicus [21]) of the same molecule?
**A.** The Activity was 0.75 mL.

**Q.** What about the inhibition (Rattus norvegicus [22]) of the same molecule?
**A.** Its inhibition is “Active”.

**Q.** For COc1ncccc1C(=O)N([C@@H]1CCc2c(F)cc(Cl)cc21)[C@@H](C(N)=O)c1ccccc1, which inhibition at 10 min, 10 µM (CYP3A4) is on record?
**A.** The inhibition at 10 min, 10 µM was 22%.

**Q.** Which IC50 [23] does the source give for NC(=O)[C@@H](c1ccccc1)N(C(=O)c1ccccc1)[C@@H]1CCc2ncccc21 here?
**A.** The IC50 was 19.5 µM.
